Assay results gathered from unrelated publications.
SLC10A2: Ileal sodium/bile acid cotransporter (SLC10A2, Homo sapiens, UniProt Q12908)
SETD7: Histone-lysine N-methyltransferase SETD7 (SETD7, Homo sapiens, UniProt Q8WTS6)
HSD11B1: 11-beta-hydroxysteroid dehydrogenase 1 (HSD11B1, Homo sapiens, UniProt P28845)
CNR2: Cannabinoid receptor 2 (CNR2, Homo sapiens, UniProt P34972)
ADRB2: Beta-2 adrenergic receptor (ADRB2, Homo sapiens, UniProt P07550)

SMILES	target	test	test system	conditions	inhibition
Cc1cn([C@H]2C[C@H](N=[N+]=[N-])[C@@H](CO)O2)c(=O)[nH]c1=O	SLC10A2	transporter uptake, inhibitor, radiometric		1 mM	< 10%
CN1CC(Oc2cnc(C#N)cc2-c2ccn3nc(NC(=O)C4CC4)cc3c2)C1	Phosphatidylinositol 5-phosphate 4-kinase type-2 alpha (PIP4K2A, Homo sapiens, UniProt P48426)	enzyme activity, inhibitor		1 µM	3%
Ic1cccc2cnccc12	Protein mono-ADP-ribosyltransferase PARP6 (PARP6, Homo sapiens, UniProt Q2NL67)	enzyme activity, inhibitor		10 µM	11%
CC(CCc1ccccc1)NCC(O)c1ccc(O)c(C(N)=O)c1 (centres unmarked)	SLC10A2	transporter uptake, inhibitor, radiometric		1 mM	38.6%
O=C(Oc1cc(O)cc2c1C[C@@H](OC(=O)c1cc(O)c(O)c(O)c1)[C@@H](c1cc(O)c(O)c(O)c1)O2)c1cc(O)c(O)c(O)c1	SETD7	cell-free assay		10 µM	28%
O=C1N=C(N2CCCCN2)S/C1=C\c1ccc(F)cc1O	Galanin receptor type 2 (GALR2, Homo sapiens, UniProt O43603)	ligand displacement, radioligand		10 µM	< 10%
CCC(C)(C)C(=O)O[C@H]1C[C@@H](C)C=C2C=C[C@H](C)[C@H](CC[C@@H]3C[C@@H](O)CC(=O)O3)[C@H]21	HSD11B1	enzyme activity, inhibitor		20 µM, lysate	< 40%
CN1CCC(=C2c3ccccc3Sc3ccccc32)CC1	SETD7	cell-free assay		10 µM	41%
CCN(c1cc(C#CCN2CCOCC2)cc(C(=O)NCc2c(C)cc(C)[nH]c2=O)c1C)[C@H]1CC[C@H](N(C)CCOC)CC1	Histone-lysine N-methyltransferase SUV39H1 (SUV39H1, Homo sapiens, UniProt O43463)	enzyme activity, inhibitor		1 µM	11%
CCCCC(CC)CNC(=N)NC(=N)NCCCCCCNC(=N)NC(=N)NCC(CC)CCCC (centres unmarked)	SETD7	cell-free assay		10 µM	-110%
CCCCNc1cc(C(=O)O)cc(S(N)(=O)=O)c1Oc1ccccc1	SLC10A2	transporter uptake, inhibitor, radiometric		1 mM	78.1%
CCCCc1oc2ccccc2c1C(=O)c1cc(I)c(OCCN(CC)CC)c(I)c1	HSD11B1	enzyme activity, inhibitor		20 µM, lysate	< 40%
COc1ccc(-n2nc(OCCCN3CCCCC3)ccc2=O)cc1	CNR2	ligand displacement		1 µM	33.1%
CC(C)(C#N)c1cc(Cn2cncn2)cc(C(C)(C)C#N)c1	SLC10A2	transporter uptake, inhibitor, radiometric		1 mM	36.8%
CCCNc1nc2ccccc2n1Cc1ccc(Cl)cc1	D(1B) dopamine receptor (DRD5, Homo sapiens, UniProt P21918)	ligand displacement		10 µM	69.6%
O=C1c2c(O)cccc2Cc2cccc(O)c21	SETD7	cell-free assay		10 µM	8%

SMILES	target	test	test system	conditions	inhibition
CN(CCOc1ccc(CC2SC(=O)NC2=O)cc1)c1ccccn1 (centres unmarked)	HSD11B1	enzyme activity, inhibitor		20 µM, lysate	< 40%
CN(C)c1ccc(C(=C2C=CC(=[N+](C)C)C=C2)c2ccc(N(C)C)cc2)cc1	SETD7	cell-free assay		10 µM	59%
Oc1cccc(Nc2nc(-c3ccc(F)cc3F)cs2)c1	CNR2	cell-free assay		10 µM	35.3%
CN1CCCCC1CCN1c2ccccc2Sc2ccc([S+](C)[O-])cc21 (centres unmarked)	SLC10A2	transporter uptake, inhibitor, radiometric		1 mM	73.6%
O=C(c1ccc(Cl)cc1)N(Cc1ccccc1)C1CCCCC1	ADRB2	cell-free assay		10 µM	1.6%
NS(=O)(=O)c1cc2c(cc1Cl)NCNS2(=O)=O	SLC10A2	transporter uptake, inhibitor, radiometric		1 mM	25.8%
CCN1CCN(Cc2ccc(NC(=O)c3ccc(C)c(/C=C/c4cnc5[nH]ccc5c4OC)c3)cc2C(F)(F)F)CC1	Casein kinase I isoform alpha (CSNK1A1, Homo sapiens, UniProt P48729)	target engagement in cells, inhibitor, chemoproteomics	A-375	5 µM	-58.8%
C[C@H]1C[C@@H]2[C@H]([C@@H](O)C[C@@]3(C)[C@H]2CC[C@]3(O)C(=O)CO)[C@@]2(C)C=CC(=O)C=C12	SLC10A2	transporter uptake, inhibitor, radiometric		1 mM	< 10%
CNC(=O)c1cc(Oc2ccc(NC(=O)Nc3ccc(Cl)c(C(F)(F)F)c3)cc2)ccn1	G protein-coupled receptor kinase 5 (GRK5, Homo sapiens, UniProt P34947)	enzyme activity, inhibitor		10 µM	0%
COc1cc(NC(C)=O)c(Cl)cc1C(=O)Nc1nccs1	ADRB2	cell-free assay		10 µM	-8.3%
COc1cc(NC(C)CCCN)c2ncccc2c1 (centres unmarked)	SETD7	cell-free assay		10 µM	-19%
CCOC(=O)C1=C(COCCN)NC(C)=C(C(=O)OC)C1c1ccccc1Cl (centres unmarked)	SLC10A2	transporter uptake, inhibitor, radiometric		1 mM	95.5%
O=C(O[C@@H]1Cc2c(O)cc(O)cc2O[C@@H]1c1cc(O)c(=O)c2c(O)c(O)cc([C@H]3Oc4cc(O)cc(O)c4C[C@H]3OC(=O)c3cc(O)c(O)c(O)c3)c2c1)c1cc(O)c(O)c(O)c1	SETD7	cell-free assay		10 µM	38%
CC(C)c1ncccc2nc(N)nc1-2	72 kDa type IV collagenase (MMP2, Homo sapiens, UniProt P08253)	enzyme activity, inhibitor		50 µM	52%
O=C(O)c1cc(O)c2c(c1)[C@H]([C@H]1c3cc(C(=O)O)cc(O)c3C(=O)c3c(O[C@@H]4O[C@H](CO)[C@@H](O)[C@H](O)[C@H]4O)cccc31)c1cccc(O[C@@H]3O[C@H](CO)[C@@H](O)[C@H](O)[C@H]3O)c1C2=O	SETD7	cell-free assay		10 µM	36%
CC(=O)N[C@H]1CSSC[C@@H](C(=O)N[C@@H](Cc2c[nH]c3ccccc23)C(N)=O)NC(=O)[C@H](Cc2ccccc2)NC(=O)[C@H](CCCNC(=N)N)NC1=O	Melanocortin receptor 5 (MC5R, Homo sapiens, UniProt P33032)	ligand displacement, radioligand		10 µM, 40 min	0%
